Data reported in PubChem BioAssay AID743061 (The Scripps Research Institute Molecular Screening Center, 2013).

Molecular target: Methionine--tRNA ligase, mitochondrial (Homo sapiens) (UniProt Q96GW9)
Experiment: human mtMetRS tRNA charging inhibition – biochemical, radioactivity, round 1, selectivity assay for T. brucei MetRS inhibitor project, late-stage follow-up (AID 743061);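 also: 0% = DMSO with full reaction and 100% = DMSO wells lacking tRNA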
Conditions: recombinant human mtMetRS, [3H]Met tRNA charging, at 1 µM, stronger effect = higher value
How it was run: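 System: recombinant human mitochondrial methionyl-tRNA synthetase (MetRS); Buffer or medium: pH 8.0 reaction buffer containing 2.5 mM ATP; Controls: high DMSO, low without tRNA; Reagent: [3H]Met 240 nM plus bulk E. coli tRNA; Schedule: 15 min preincubation, 1 h reaction, room temperature; Measured by: scintillation counts of TCA-precipitated charged tRNA on filters.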

SMILES | inhibition
O=C(NCCc1nc2ccccc2[nH]1)c1ccc(Cl)c(Cl)c1 | 2.38%
CN(Cc1cc(Cl)cc(Cl)c1)[C@H]1C[C@H]2c3[nH]c4ccccc4c3CCN2C(=O)[C@H]1CO | 14%
COc1ccccc1NC(=O)Cn1cc(C(=O)C(=O)N2CCOCC2)c2ccccc21 | -9.04%
CCN(CC)C(=O)C(=O)c1cn(CC(=O)N(CC)c2ccccc2)c2ccccc12 | 2.19%
COCCc1nc2ccc(C(=O)NCCc3nc4ccc(OC)cc4[nH]3)cc2o1 | -5.43%
CC(CC(=O)Nc1cccc(Br)c1)=NNC(=O)c1ccc(O)cc1O | -24.6%
O=C(Cn1cc(C(=O)C(=O)N2CCOCC2)c2ccccc21)Nc1cccc(C(F)(F)F)c1 | -22.4%
O=C(NCc1nc2ccccc2[nH]1)C1=C[C@H](c2ccc(Br)cc2)C[C@H](OCc2ccc(CO)cc2)O1 | 0.59%
CCCCCCCCCC1NC(C(=O)O)Cc2c1[nH]c1ccccc21 (stereo not given) | -2.41%
O=C(CCC(=O)Nc1cccc([N+](=O)[O-])c1)NN=Cc1cccs1 | -28.9%
Clc1ccc(-c2nnc(SCc3nc4ccccc4[nH]3)o2)c(Cl)c1 | -3.17%
COc1ccc2[nH]c3nc(SCC(=O)Nc4ccc5c(c4)OCO5)nnc3c2c1 | 14.3%
COc1ccccc1NS(=O)(=O)c1cccc(NC(=O)Nc2ccccc2)c1 | -9.69%
O=C(NCc1nc2ccccc2[nH]1)C1=C[C@@H](c2ccccc2)C[C@@H](OCc2ccc(CO)cc2)O1 | -16.8%
CCN(C(=O)Cn1cc(C(=O)C(=O)N2CCOCC2)c2ccccc21)c1ccccc1 | -12.3%
O=C(NCCc1nc2ccccc2[nH]1)c1ccc(Cl)cc1Cl | 16.4%
Cc1cc2cc(C(=O)N3CCCC(c4nc5ccccc5[nH]4)C3)ccc2o1 (stereo not given) | -13.2%
CN1CC(=O)N2C(c3cccc([N+](=O)[O-])c3)c3[nH]c4ccccc4c3C[C@H]2C1=O (stereo not given in full) | -17.1%

SMILES | inhibition
Brc1cnc2nc(SCc3nc4ccccc4[nH]3)[nH]c2c1 | -21.5%
O=C(CSc1nnc2c(n1)[nH]c1ccc(Br)cc12)NCc1ccccc1 | -0.52%
COc1ccc(CCN(C(=O)c2cccc(F)c2)C2CC(=O)N(c3ccc(Br)cc3)C2=O)cc1 (stereo not given) | -8.56%
CC(=O)c1cn(CC(=O)Nc2cccc(C(F)(F)F)c2)c2ccccc12 | -20.4%
CCN(CC)C(=O)C(=O)c1cn(CC(=O)Nc2cccc(OC)c2)c2ccccc12 | 10.6%
Cc1ccc(CNC(=O)CSc2nnc3c(n2)[nH]c2ccc(C)cc23)cc1 | 1.77%
CC(=O)N(CCc1ccccc1)C1CC(=O)N(c2ccc(Br)cc2)C1=O (stereo not given) | -17.2%
O=C(Cn1cc(C(=O)C(=O)N2CCOCC2)c2ccccc21)NCc1ccccc1 | -5.05%
COc1ccccc1NC(=O)CSc1nnc2c(n1)[nH]c1ccc(C)cc12 | -3.56%
Cn1c(CCNC(=O)c2ccc(Cl)cc2)nc2ccccc21 | 11.6%
O=C1CC(N(CCc2ccccc2)C(=S)Nc2ccccc2)C(=O)N1c1ccc(Br)cc1 (stereo not given) | -25.5%
O=C1CC(NCCc2ccccc2)C(=O)N1c1ccc(Br)cc1 (stereo not given) | -12.9%
O=C(NCc1nc2ccccc2[nH]1)C1=C[C@@H](c2csc3ccccc23)C[C@@H](OCCCCO)O1 | -15%
CN(CC(=O)Nc1ccc(Cl)cc1)C(=O)c1ccc(-n2cncn2)c([N+](=O)[O-])c1 | -36.7%
CC1Cc2ccccc2N1C(=O)Cn1cc(C(=O)C(=O)N2CCOCC2)c2ccccc21 (stereo not given) | -0.48%
CNC(=S)N(CCc1ccccc1)C1CC(=O)N(c2ccc(Br)cc2)C1=O (stereo not given) | 39%
CCc1ccc2c(c1)c1nnc(SCC(=O)Nc3ccc4c(c3)OCO4)nc1n2C | -9.7%
